Experimental data as given in publication PMC3640342 (Pharmaceutical research, 2013).
In brackets after ≈: the same amount, converted by molar mass. Several values for one entry are separate records, joined by “and”; a condition that tells them apart may be missing. Identical values can stand only once. Like-named read-outs stand apart in the source and are kept apart here.

Columns and labels:
[1] = system: PrP^Sc levels in ScN2a-cl3 cells; assay: cells; format: cell-based, mouse
Media solubility = format: physicochemical; conditions: media used in the cell-based assays, 10% FBS
human liver microsomes = assay: Hepatic microsomal stability, human; format: in vitro ADME; conditions: 1 μM; for t1/2: NADPH
Procedure, shortened: (§1)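 Liver microsomes from mouse, rat or human (~0.5 mg/mL final) were incubated at 37°C with test compound at 1 μM final (0.6% ACN, 0.01% DMSO) in PBS pH 7.4 ± 0.05% PS80, with 1 mM NADPH or PBS.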

MDCK-MDR1 cells = assay: Bidirectional MDCK-MDR1 cell permeability; format: in vitro ADME, canine; conditions: for Papp (A−B) / Papp (B−A): 10 μM, pH 7.4; for Efflux ratio: MDCK-MDR1 cells
mouse liver microsomes = assay: Hepatic microsomal stability, mouse; format: in vitro ADME; conditions: 1 μM; for t1/2: NADPH
Procedure, shortened: as §1

rat liver microsomes = assay: Hepatic microsomal stability, rat; format: in vitro ADME; conditions: 1 μM; for t1/2: NADPH
Procedure, shortened: as §1

[2] = Solubility at pH 2, pH 7.4 and in FaSSIF; format: physicochemical; conditions: for Solubility pH 7.4: pH 7.4 (phosphate) buffer
[3] = Single-dose oral PK at 40 mg/kg; format: in vivo, FVB mice; conditions: single 40 mg/kg oral dose, ranking among 27 2-AMTs and Compd B
[4] = 3-day multidose PK in liquid diet; format: in vivo, FVB mice; conditions: for Brain concentration (C3-day) / Brain and plasma concentrations (C3-day): 3 days in liquid diet
[5] = Single-dose IV PK at 1 mg/kg; format: in vivo, FVB mice; conditions: female, FVB, mouse, plasma, iv, 1 mg/kg
Procedure, shortened: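 Female FVB mice (~25 g) received 1 mg/kg by tail-vein injection in 10% DMSO in PEG400/water (1:1), 10% DMSO, or 10% ethanol in PEG400/water (1:1). Two mice per time point were killed by CO2 at 5 min and 0.25, 0.5, 1, 2, 4 and 6 h, and heparinized plasma was collected. After protein precipitation, samples were assayed by LC/MS/MS, and parameters came from noncompartmental sparse-sampling analysis.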

[6] = Single-dose oral gavage PK at 10 mg/kg; format: in vivo, FVB mice
Procedure, shortened: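 Female FVB mice (~25 g) were dosed at 10 mg/kg by oral gavage in 20% propylene glycol, 5% ethanol, 5% labrosol and 70% PEG400. Two mice per time point were killed by CO2 at 0.25, 0.5, 1, 2, 4, 6 and 24 h. Heparinized plasma and brain (diluted five-fold in water, homogenized) were assayed by LC/MS/MS.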

[7] = cell-culture media with 10% FBS, 1 μM
[8] = Hepatic microsomal stability, human; format: in vitro ADME; conditions: human, human liver microsomes, pH 7.4
Procedure, shortened: as §1

[9] = Hepatic microsomal stability, mouse; format: in vitro ADME; conditions: mouse, mouse liver microsomes, pH 7.4
Procedure, shortened: as §1

[10] = Hepatic microsomal stability, rat; format: in vitro ADME; conditions: rat, rat liver microsomes, pH 7.4
Procedure, shortened: as §1

[11] = mouse brain homogenate, 1 μM, corrected for dilution
mouse plasma = conditions: 1 μM
FVB mice = assay: Drug tolerance / lethal toxicity on repeated dosing in liquid diet; format: in vivo
[12] = female, FVB, mouse, brain, po, 10 mg/kg
[13] = female, FVB, mouse, plasma, po, 10 mg/kg

Compound: Cc1ccnc(Nc2nc(-c3ccc(OC(F)(F)F)cc3)cs2)c1 [IND78]
- EC50 [1]: > 32 µM

Compound: Cc1ccnc(Nc2nc(-c3cc(-c4ccc(Cl)cc4)no3)cs2)c1 [IND64]
- EC50 [1]: 0.85 µM

Compound: CC(=O)CC(c1ccccc1)c1c(O)c2ccccc2oc1=O (stereo not shown) [Warfarin]
- Unbound (%) (human plasma; human, plasma, pH 7.4): 0.68±0.0023%

Compound: Cc1ccc(Nc2nc(-c3ccc(OC(F)(F)F)cc3)cs2)nc1 [IND26]
- EC50 [1]: > 10 µM

Compound: Cc1cccc(Nc2nc(-c3cc4ccccc4o3)cs2)n1 [IND22]
- EC50 [1]: 1.46 µM
- Solubility Media (Media solubility): 20 µM (≈ 6.15 µg/mL)
- % remaining after a 60-min incubation (human liver microsomes): 99%
- t1/2 (human liver microsomes): > 60 min
- Papp (A−B) (MDCK-MDR1 cells): 9.5 ×10⁻⁶ cm/s
- Papp (B−A) (MDCK-MDR1 cells): 8.4 ×10⁻⁶ cm/s
- Efflux ratio (MDCK-MDR1 cells): 0.9
- % remaining after a 60-min incubation (mouse liver microsomes): 40%
- t1/2 (mouse liver microsomes): 49 min
- % remaining after a 60-min incubation (rat liver microsomes): 64%
- t1/2 (rat liver microsomes): > 60 min
- Solubility pH 7.4 ([2]; room temperature overnight): <1 μM

Compound: COc1ccc(-c2csc(Nc3ccc(C)cn3)n2)c(OC)c1 [IND74]
- EC50 [1]: 3.13 µM

Compound: Cc1ccc(Nc2nc(-c3ccc(-c4ccccn4)s3)cs2)nc1 [IND76]
- EC50 [1]: 1.23 µM

Compound: Cc1ccnc(Nc2nc(-c3ccc(O)cc3)cs2)c1 [IND49]
- EC50 [1]: > 10 µM
- AUClast values, brain and plasma [3]: lowest AUClast values

Compound: Cc1ccnc(Nc2nc(-c3ccncc3)cs2)c1 [IND52]
- EC50 [1]: 4.95 µM
- Solubility Media (Media solubility): 76 µM (≈ 20.4 µg/mL)
- % remaining after a 60-min incubation (human liver microsomes): 30%
- Papp (A−B) (MDCK-MDR1 cells): 36.2 ×10⁻⁶ cm/s
- Papp (B−A) (MDCK-MDR1 cells): 48.7 ×10⁻⁶ cm/s
- Efflux ratio (MDCK-MDR1 cells): 1.3
- % remaining after a 60-min incubation (mouse liver microsomes): 0%
- Brain concentration (C3-day) ([4]; 40 mg/kg dose): no measurable brain concentrations
- % remaining after a 60-min incubation (rat liver microsomes): 8%
- Solubility FaSSIF ([2]; fasted-state simulated intestinal fluid): 2 µM (≈ 0.537 µg/mL)
- Solubility pH 2.0 ([2]; pH 2 (HCl) buffer, room temperature overnight): 215 μM
- Solubility pH 7.4 ([2]; room temperature overnight): 1 μM

Compound: COc1ccc(Nc2nc(-c3ccc(OC)c(OC)c3)cs2)nc1 [IND44]
- % remaining after a 60-min incubation (human liver microsomes): 48%
- t1/2 (human liver microsomes): 58 min
- % remaining after a 60-min incubation (mouse liver microsomes): 24%
- t1/2 (mouse liver microsomes): 29 min
- % remaining after a 60-min incubation (rat liver microsomes): 39%
- t1/2 (rat liver microsomes): 45 min
- Solubility pH 7.4 ([2]; room temperature overnight): <1 μM

Compound: COc1ccc(-c2csc(Nc3cc4ccccc4cn3)n2)cc1 [IND86]
- EC50 [1]: 0.34 µM

Compound: Cc1ccnc(Nc2nc(-c3ccc4c(c3)OCCO4)cs2)c1 [IND57]
- EC50 [1]: > 10 µM

Compound: C(=N\Nc1ccc(-c2cnco2)cc1)/c1ccncc1 [Compd B, (E)-5-(4-(2-(pyridin-4-ylmethylene)hydrazinyl)phenyl)oxazole, reference compound]
- EC50 ([1]; Mus musculus, 120 h): 0.25 µM
- Vd [5]: 1.53 L/kg
- clearance [5]: 76 mL/min/kg
- %F (absolute oral bioavailability) ([6]; PO 10 mg/kg vs IV 1 mg/kg, plasma): 24.8%
- Brain/Plasma AUClast Ratio ([6]; PO 10 mg/kg, 10 mg/kg): 0.51
- AUC(0-t) [6, 12]: 1.06 ± 0.1 µM·h
- Cmax [6, 12]: 460 ± 160 nM
- tmax [6, 12]: 120 min
- AUC(0-t) [6, 13]: 2.06 ± 0.06 µM·h
- Cmax [6, 13]: 830 ± 380 nM
- half-life [6, 13]: 60.6 min
- tmax [6, 13]: 30 min
- Unbound (%) [7]: 37% and 36.5±3.30%
- half-life at 1 μM [8]: > 60 min
- remaining at 1 h, 1 μM [8]: 68%
- t1/2 (human liver microsomes): relatively stable
- half-life at 1 μM [9]: 30 min
- remaining at 1 h, 1 μM [9]: 29%
- t1/2 (mouse liver microsomes): rapidly metabolized
- AUC/EC50 ratios in brain and plasma, total concentration ([4]; 100 mg/kg/day for 3 days, AUC = C3-day × τ): greater than 100
- Brain and plasma concentrations (C3-day) ([4]; 25 and 50 mg/kg/day): below the level of quantification
- t1/2 (rat liver microsomes): relatively stable
- half-life at 1 μM [10]: > 60 min
- remaining at 1 h, 1 μM [10]: 77%
- Unbound (%) (human plasma; human plasma, 1 μM): 2.1% and 2.10±1.11%
- Unbound (%) [11]: 11% and 11.4±2.89%
- Unbound (%) (mouse plasma): 9% and 9.06±2.31%
- Deaths (FVB mice; 150 mg/kg/day for 8 days in liquid diet): two of four mice
- Lethal toxicity (FVB mice; 25, 50, and 100 mg/kg/day in liquid diet): none showed lethal toxicity

Compound: COc1ccc(-c2csc(Nc3ccc4ccccc4n3)n2)cc1OC [IND47]
- EC50 [1]: 0.43 µM
- Solubility Media (Media solubility): 52 µM (≈ 18.9 µg/mL)
- % remaining after a 60-min incubation (human liver microsomes): 113%
- Papp (A−B) (MDCK-MDR1 cells): 9.2 ×10⁻⁶ cm/s
- Papp (B−A) (MDCK-MDR1 cells): 8.9 ×10⁻⁶ cm/s
- Efflux ratio (MDCK-MDR1 cells): 1
- % remaining after a 60-min incubation (mouse liver microsomes): 56%
- Brain and plasma concentrations (C3-day) ([4]; 40, 80, 130 and 210 mg/kg/day): ≤ 1 µM
- % remaining after a 60-min incubation (rat liver microsomes): 50%
- Solubility pH 7.4 ([2]; room temperature overnight): <1 μM

Compound: Cc1ccnc(Nc2nc(-c3ccccc3O)cs2)c1 [IND48]
- EC50 [1]: > 10 µM
- AUClast values, brain and plasma [3]: lowest AUClast values

Compound: COc1ccc(-c2csc(Nc3cc4ccccc4cn3)n2)cc1OC [IND46]
- Solubility Media (Media solubility): 174 µM (≈ 63.2 µg/mL)
- % remaining after a 60-min incubation (human liver microsomes): 83%
- % remaining after a 60-min incubation (mouse liver microsomes): 58%
- % remaining after a 60-min incubation (rat liver microsomes): 61%
- Solubility pH 7.4 ([2]; room temperature overnight): <1 μM

Compound: c1ccc2cc(Nc3nc(-c4cc5ccccc5o4)cs3)ncc2c1 [IND91]
- EC50 [1]: 0.92 µM
- Brain and plasma concentrations (C3-day) ([4]; 40, 80, 130 and 210 mg/kg/day): ≤ 1 µM

Compound: COc1ccc(-c2csc(Nc3ccc(C(F)(F)F)cn3)n2)cc1OC [IND43]
- EC50 [1]: 2.53 µM

Compound: Cc1ccc(Nc2nc(-c3ccncc3)cs2)nc1 [IND29]
- EC50 [1]: 1.57 µM

Compound: Cc1ccc(Nc2nc(-c3cc(-c4ccccc4)no3)cs2)nc1 [IND33]
- EC50 [1]: 0.94 µM
- Solubility Media (Media solubility): 225 µM (≈ 75.2 µg/mL)
- % remaining after a 60-min incubation (human liver microsomes): 42%
- Papp (A−B) (MDCK-MDR1 cells): 6.8 ×10⁻⁶ cm/s
- Papp (B−A) (MDCK-MDR1 cells): 8.3 ×10⁻⁶ cm/s
- Efflux ratio (MDCK-MDR1 cells): 1.2
- % remaining after a 60-min incubation (mouse liver microsomes): 111%
- Brain concentration (C3-day) ([4]; 130 mg/kg dose): ~ 30 μM
- % remaining after a 60-min incubation (rat liver microsomes): 73%
- Solubility pH 7.4 ([2]; room temperature overnight): <1 μM

Compound: c1ccc2cc(Nc3nc(-c4ccncc4)cs3)ncc2c1 [IND85]
- EC50 [1]: 0.31 µM
- Solubility Media (Media solubility): 116 µM (≈ 35.3 µg/mL)
- % remaining after a 60-min incubation (human liver microsomes): 66%
- Papp (A−B) (MDCK-MDR1 cells): 3.03 ×10⁻⁶ cm/s
- Papp (B−A) (MDCK-MDR1 cells): 4.44 ×10⁻⁶ cm/s
- Efflux ratio (MDCK-MDR1 cells): 1.5
- % remaining after a 60-min incubation (mouse liver microsomes): 6%
- Brain and plasma concentrations (C3-day) ([4]; 40, 80, 130 and 210 mg/kg/day): ≤ 1 µM
- % remaining after a 60-min incubation (rat liver microsomes): 32%
- Solubility pH 7.4 ([2]; room temperature overnight): <1 μM

Compound: COc1ccc(-c2csc(Nc3cc(C)ccn3)n2)cc1OC [IND42]
- EC50 [1]: 1 µM

Compound: Cc1ccc(Nc2nc(-c3cccc(C#N)c3)cs2)nc1 [IND38]
- EC50 [1]: 2.29 µM

Compound: COc1ccc(-c2csc(Nc3cnccn3)n2)cc1OC [IND82]
- EC50 [1]: 15.6 µM

Compound: Cc1ccc(Nc2nc(-c3c(-c4ccccc4)noc3C)cs2)nc1 [IND36]
- EC50 [1]: > 32 µM
